ChEMBL document CHEMBL1126705, “16 beta-([18F]fluoro)estrogens: systematic investigation of a new series of fluorine-18-labeled estrogens as potential imaging agents for estrogen-receptor-positive breast tumors” (J Med Chem, 1993)

Legend:
Rattus norvegicus [1] = test: Tested in vivo for the biodistribution in rat muscle after 3 hours following an intravenous dose of 120 microCi of drug in 10%ethanol saline; type: ADME, organism-based, Muscle tissue
Method in brief: (§1)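 Immature (25-day-old) female Sprague-Dawley rats, ether-anesthetized, given the fluorine-18-labeled estrogen by femoral vein injection in 10% ethanol saline. […] Other groups were killed by decapitation at 1 or 3 h. Blood and organs were weighed and gamma-counted. Data are % injected dose/g, mean ± SD, typically n = 5 per group.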

[2] = molecular target: T1, Estrogen receptor (Rattus norvegicus) (UniProt P06211+Q62986)
Rattus norvegicus [3] = test: Tested in vivo for the biodistribution in rat uterus at 1 hour after intravenous dose of 120 microCi of the drug and 15 micro g of estradiol; type: ADME, organism-based; method in brief: as §1
Rattus norvegicus [4] = test: Tested in vivo for the biodistribution in rat uterus/blood after 3 hours following an intravenous dose of 120 microCi of drug in 10%ethanol saline; type: ADME, organism-based
Method in brief: (§2)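 Female Sprague-Dawley rats, 25 days old (~40–53 g), ether-anesthetized, given the 18F-labeled estrogen iv via femoral vein in 10% ethanol saline. […] Others were sacrificed by decapitation at 1 or 3 h. Blood and organs were excised, weighed and gamma counted as % injected dose/g, mean ± SD, typically n = 5 (4–6).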

Rattus norvegicus [5] = test: Tested in vivo for the biodistribution in rat liver at 1 hour after intravenous dose of 120 microCi of the drug and 15 u g of estradiol; type: ADME, organism-based; method in brief: as §1
Rattus norvegicus [6] = test: Tested in vivo for the biodistribution in rat ovaries at 1 hour after intravenous dose of 120 microCi of drug in 10%ethanol saline; type: ADME, organism-based, Female gonad; method in brief: as §1
Rattus norvegicus [7] = test: Tested in vivo for the biodistribution in rat liver after 3 hours following an intravenous dose of 120 microCi of drug in 10%ethanol saline; type: ADME, organism-based; method in brief: as §1
Rattus norvegicus [8] = test: Tested in vivo for the biodistribution in rat muscle at 1 hour after intravenous dose of 120 microCi of the drug and 15 ug of estradiol; type: ADME, organism-based, Muscle tissue; method in brief: as §1
Rattus norvegicus [9] = test: Tested in vivo for the biodistribution in rat muscle at 1 hour after intravenous dose of 120 microCi of drug in 10%ethanol saline; type: ADME, organism-based, Muscle tissue; method in brief: as §1
[10] = molecular target: T2, Sex hormone-binding globulin (Homo sapiens) (UniProt P04278); test: Relative binding affinity against sex steroid binding protein (SBP)
T2 sequence (whole entry): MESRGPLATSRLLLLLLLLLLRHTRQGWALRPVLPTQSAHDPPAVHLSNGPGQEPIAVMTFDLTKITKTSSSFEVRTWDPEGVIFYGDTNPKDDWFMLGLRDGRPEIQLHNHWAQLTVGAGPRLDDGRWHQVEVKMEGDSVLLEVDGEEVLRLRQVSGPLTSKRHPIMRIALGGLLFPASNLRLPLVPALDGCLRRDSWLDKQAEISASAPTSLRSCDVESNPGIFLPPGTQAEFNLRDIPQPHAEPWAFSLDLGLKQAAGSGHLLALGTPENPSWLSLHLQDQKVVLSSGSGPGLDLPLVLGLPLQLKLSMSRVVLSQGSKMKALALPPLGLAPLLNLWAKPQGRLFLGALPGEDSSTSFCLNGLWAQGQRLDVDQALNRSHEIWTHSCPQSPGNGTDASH

Rattus norvegicus [11] = test: Tested in vivo for the biodistribution in rat uterus/muscle at 1 hour after intravenous dose of 120 microCi of the drug and 15 micro g of estradiol; type: ADME, organism-based, Muscle tissue; method in brief: as §2
Rattus norvegicus [12] = test: Tested in vivo for the biodistribution in rat uterus/muscle after 3 hours following an intravenous dose of 120 microCi of drug in 10%ethanol saline; type: ADME, organism-based, Muscle tissue; method in brief: as §2
Rattus norvegicus [13] = test: Tested in vivo for the biodistribution in rat kidney after 3 hours following an intravenous dose of 120 microCi of drug in 10%ethanol saline; type: ADME, organism-based
Method in brief: (§3)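 Female Sprague-Dawley rats (25 days old, 40 g) under ether received 120 μCi of tracer iv (femoral vein; effective specific activity 1306 Ci/mmol) in 10% ethanol saline. They were decapitated at 1 h (n = 6) or 3 h (n = 5). Tissues were weighed and gamma-counted, reported as % injected dose/g, mean ± SD.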

Rattus norvegicus [14] = test: Tested in vivo for the biodistribution in rat bone at 1 hour after intravenous dose of 120 microCi of the drug and 15 ug of estradiol; type: ADME, organism-based, Bone element
Rattus norvegicus [15] = test: Tested in vivo for the biodistribution in rat bone at 1 hour after intravenous dose of 120 microCi of drug in 10%ethanol saline; type: ADME, organism-based, Bone element; method in brief: as §3
Rattus norvegicus [16] = test: Tested in vivo for the biodistribution in rat kidney at 1 hour after intravenous dose of 120 microCi of drug in 10%ethanol saline; type: ADME, organism-based; method in brief: as §3
Rattus norvegicus [17] = test: Tested in vivo for the biodistribution in rat bone after 3 hours following an intravenous dose of 120 microCi of drug in 10%ethanol saline; type: ADME, organism-based, Bone element; method in brief: as §3
Rattus norvegicus [18] = test: Tested in vivo for the biodistribution in blood of female rat at 1 hour after intravenous dose of 120 microCi of drug in 10%ethanol saline; type: ADME, organism-based; method in brief: as §3
Rattus norvegicus [19] = test: Tested in vivo for the biodistribution in rat ovaries at 1 hour after intravenous dose of 120 microCi of the drug and 15 ug of estradiol; type: ADME, organism-based, Female gonad; method in brief: as §1
Rattus norvegicus [20] = test: Tested in vivo for the biodistribution in blood of female rat at 1 hour after intravenous dose of 120 microCi of the drug and 15 u g of estradiol; type: ADME, organism-based
Rattus norvegicus [21] = test: Tested in vivo for the biodistribution in blood of female rat after 3 hours following an intravenous dose of 120 microCi of drug in 10%ethanol saline; type: ADME, organism-based; method in brief: as §3
Rattus norvegicus [22] = test: Tested in vivo for the biodistribution in rat liver at 1 hour after intravenous dose of 120 microCi of drug in 10%ethanol saline; type: ADME, organism-based; method in brief: as §1
[23] = molecular target: T1, Estrogen receptor (Rattus norvegicus); remark: listed apart in the source
Rattus norvegicus [24] = test: Tested in vivo for the biodistribution in rat uterus/blood at 1 hour after intravenous dose of 120 microCi of the drug and 15 ug of estradiol; type: ADME, organism-based; method in brief: as §2
Rattus norvegicus [25] = test: Tested in vivo for the biodistribution in rat uterus at 1 hour after intravenous dose of 120 microCi of drug in 10%ethanol saline; type: ADME, organism-based; method in brief: as §1
Rattus norvegicus [26] = test: Tested in vivo for the biodistribution in rat uterus/muscle at 1 hour after intravenous dose of 120 microCi of drug in 10%ethanol saline; type: ADME, organism-based, Muscle tissue; method in brief: as §2
Rattus norvegicus [27] = test: Tested in vivo for the biodistribution in rat ovaries after 3 hours following an intravenous dose of 120 microCi of drug in 10%ethanol saline; type: ADME, organism-based, Female gonad; method in brief: as §1
Rattus norvegicus [28] = test: Tested in vivo for the biodistribution in rat uterus after 3 hours following an intravenous dose of 120 microCi of drug in 10%ethanol saline; type: ADME, organism-based; method in brief: as §1
Rattus norvegicus [29] = test: Tested in vivo for the biodistribution in rat kidney at 1 hour after intravenous dose of 120 microCi of the drug and 15 u g of estradiol; type: ADME, organism-based
Rattus norvegicus [30] = test: Tested in vivo for the biodistribution in rat fat at 1 hour after intravenous dose of 120 microCi of drug in 10%ethanol saline; type: ADME, organism-based, Adipose tissue; method in brief: as §3
Rattus norvegicus [31] = test: Tested in vivo for the biodistribution in rat uterus/blood at 1 hour after intravenous dose of 120 microCi of drug in 10%ethanol saline; type: ADME, organism-based; method in brief: as §2
Rattus norvegicus [32] = test: Tested in vivo for the biodistribution in rat fat at 1 hour after intravenous dose of 120 microCi of the drug and 15 micro g of estradiol; type: ADME, organism-based, Adipose tissue
Rattus norvegicus [33] = test: Tested in vivo for the biodistribution in rat fat after 3 hours following an intravenous dose of 120 microCi of drug in 10%ethanol saline; type: ADME, organism-based, Adipose tissue; method in brief: as §3
[34] = molecular target: T3, Alpha-fetoprotein (Rattus norvegicus) (UniProt P02773); test: Relative binding affinity for Alphafetoprotein
T3 sequence (whole entry): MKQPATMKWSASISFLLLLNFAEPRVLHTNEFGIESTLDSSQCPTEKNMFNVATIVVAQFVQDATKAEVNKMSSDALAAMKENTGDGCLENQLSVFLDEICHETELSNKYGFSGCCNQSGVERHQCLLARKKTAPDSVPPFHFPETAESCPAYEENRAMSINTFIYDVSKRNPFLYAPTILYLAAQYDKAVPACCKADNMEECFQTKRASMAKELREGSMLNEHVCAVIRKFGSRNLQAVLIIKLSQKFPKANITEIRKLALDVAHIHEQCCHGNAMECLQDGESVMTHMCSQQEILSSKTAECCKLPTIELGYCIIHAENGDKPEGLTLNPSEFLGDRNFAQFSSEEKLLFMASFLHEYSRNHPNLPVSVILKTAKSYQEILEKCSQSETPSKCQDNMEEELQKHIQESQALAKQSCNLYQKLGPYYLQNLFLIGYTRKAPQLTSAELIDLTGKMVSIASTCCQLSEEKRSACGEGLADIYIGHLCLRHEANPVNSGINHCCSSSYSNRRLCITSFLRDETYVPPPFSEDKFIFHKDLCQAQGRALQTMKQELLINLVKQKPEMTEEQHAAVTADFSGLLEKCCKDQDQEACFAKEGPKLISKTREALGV

[35] = Partition coefficient (logP); type: physicochemical; details: octanol/water
Method in brief: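 Octanol/water log P estimated from log k'w measured by reversed-phase HPLC (Minick method) on a C8 silica column.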

With C[C@]12CC[C@@H]3c4ccc(O)cc4CC[C@H]3[C@@H]1C[C@H](F)[C@@H]2O the “Injected (dose/g)” value (Rattus norvegicus [1]) was 0.151%, the BSI [2] was 19 and the Injected (Rattus norvegicus [3]) was 1.257%. For the same compound, the Injected (Rattus norvegicus [4]) was 2.273%, the Injected (Rattus norvegicus [5]) was 3.771% and the Injected (dose/g) (Rattus norvegicus [6]) was 1.91%. The “Injected (dose/g)” value (Rattus norvegicus [7]) was 1.483%, the Injected (Rattus norvegicus [8]) was 0.466% and the “Injected (dose/g)” value (Rattus norvegicus [9]) was 0.402%. The relative binding affinity (RBA) [10] was 8.9, the Injected (Rattus norvegicus [11]) was 2.685% and the Injected (Rattus norvegicus [12]) was 9.05%. For the same compound, the Injected (Rattus norvegicus [13]) was 0.821%, the Injected (Rattus norvegicus [14]) was 1.216% and the “Injected (dose/g)” value (Rattus norvegicus [15]) was 1.008%. For the same compound, the Injected (Rattus norvegicus [16]) was 2.051%, the “Injected (dose/g)” value (Rattus norvegicus [17]) was 1.201% and the Injected (Rattus norvegicus [18]) was 0.949%. For the same compound, the “Injected (dose/g)” value (Rattus norvegicus [19]) was 1.189%, the Injected (Rattus norvegicus [20]) was 1.486% and the Injected (Rattus norvegicus [21]) was 0.534%. The “Injected (dose/g)” value (Rattus norvegicus [22]) was 2.957%, the NSB [23] was 0.63 and the Injected (Rattus norvegicus [24]) was 0.857%. For the same compound, the Injected (Rattus norvegicus [25]) was 4.994%, the Injected (Rattus norvegicus [26]) was 15.22% and the Injected (Rattus norvegicus [27]) was 0.615%. For the same compound, the Injected (Rattus norvegicus [28]) was 1.176%, the “Injected (dose/g)” value (Rattus norvegicus [29]) was 3.388% and the Injected (Rattus norvegicus [30]) was 0.31%. For the same compound, the “Injected (dose/g)” value (Rattus norvegicus [31]) was 5.631%, the “Injected (dose/g)” value (Rattus norvegicus [32]) was 0.391% and the Injected (Rattus norvegicus [33]) was 0.131%. The relative binding affinity (RBA) [34] was 20 and the logP [35] was 2.81.
